Source: ChEMBL document CHEMBL1121366, “Synthesis and immunological activity of 5,6,6a,8,9,11a-hexahydronaphth[1',2':4,5]imidazo[2,1-b]thiazoles and 5,6,6a,9,10,11a-hexahydroanaphth[2',1':4,5]imidazo[2,1-b]thiazoles” (J Med Chem, 1980)

Key:
Mus musculus [1] = assay: Effect on humoral immune response in mice against sheep red blood cells by the plaque-forming cell (PFC/10e6 spleen cells) method in experiment 3 at dose 12 mg/kg; format: functional
Procedure, shortened: (§1)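 Male ICR mice, 8-10 weeks old, groups of four, were immunized iv with 1 × 10^8 SRBC in PBS. After 24 h they received a single sc inguinal dose in saline, or as a suspension in saline with 1% Me2SO. Splenic hemolytic plaque-forming cells were counted 4 days later by Cunningham's method. Values are the mean of four ± SE, with a paired t test against the control.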

Mus musculus [2] = assay: Tested for increase in foot-pad thickness (mm) by its effect on cellular immune response in mice against sheep red blood cells by the DHR method in experiment 12 at dose 3 mg/kg; format: functional
Procedure, shortened: (§2)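 Delayed-type hypersensitivity was run in male CDF1 (Balb/c × DBA/2Cr) mice, 8-10 weeks old, groups of four. Mice were sensitized with 1 × 10^8 SRBC in PBS into one hind footpad, with sc inguinal dosing in saline or in 1% Me2SO-saline. Four days later the opposite footpad was challenged with 1 × 10^8 SRBC. The read-out was the gauge-measured increase in thickness from just before to 24 h after challenge, as mean ± SE (n = 4).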

Mus musculus [3] = assay: Tested for increase in foot-pad thickness (mm) by its effect on cellular immune response in mice against sheep red blood cells by DHR method in experiment 12 at dose 12 mg/kg; format: functional; procedure, shortened: as §2
Mus musculus [4] = assay: Effect on humoral immune response in mice against sheep red blood cells by the plaque-forming cell (PFC/10e6 spleen cells) method in experiment 3 at dose 3 mg/kg; format: functional; procedure, shortened: as §1
Mus musculus [5] = assay: Tested for increase in foot-pad thickness (mm) by its effect on cellular immune response in mice against sheep red blood cells by DHR method in experiment 14 at dose 12 mg/kg; format: functional; procedure, shortened: as §2
Mus musculus [6] = assay: Effect on humoral immune response in mice against sheep red blood cells by the plaque-forming cell (PFC/10e6 spleen cells) method in experiment 5 at dose 12 mg/kg; format: functional
Procedure, shortened: (§3)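 Male CDF1 (Balb/c × DBA/2Cr) mice, 8-10 weeks old, groups of four, were immunized iv with 1 × 10^8 SRBC in PBS. After 24 h they received a single sc inguinal dose in saline, or as a suspension in saline with 1% Me2SO. Spleens were taken 4 days later and hemolytic plaque-forming cells counted by Cunningham's method. Values are the mean of four mice ± SE, with a paired Student's t test against the control.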

Mus musculus [7] = assay: Effect on humoral immune response in mice against sheep red blood cells by the plaque-forming cell (PFC/10e6 spleen cells) method in experiment 5 at dose 3 mg/kg; format: functional; procedure, shortened: as §3
Mus musculus [8] = assay: Tested for increase in foot-pad thickness (mm) by its effect on cellular immune response in mice against sheep red blood cells by the DHR method in experiment 14 at dose 3 mg/kg; format: functional; procedure, shortened: as §2
Mus musculus [9] = assay: Effect on humoral immune response in mice against sheep red blood cells by the plaque-forming cell (PFC/10e 6 spleen cells) method in experiment 2 at dose 12 mg/kg; format: functional; procedure, shortened: as §1
Mus musculus [10] = assay: Tested for increase in foot-pad thickness (mm) by its effect on cellular immune response in mice against sheep red blood cells by DHR method in experiment 16 at dose 12 mg/kg; format: functional
Procedure, shortened: (§4)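 Male mice, 8–10 weeks old, ICR strain. Groups of four were sensitized with 1 × 10^8 SRBC in PBS into one hind footpad, with compound given sc in the inguinal region in saline or saline/1% Me2SO. Four days later, 1 × 10^8 SRBC were injected into the other hind footpad. Foot thickness was measured with a dial gauge just before and 24 h after this challenge, and the increase was taken as the difference. Values are the mean of four mice ± SE.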

Mus musculus [11] = assay: Tested for the immunological activity by its effect on humoral immune response in mice against sheep red blood cells (SRBC) by the plaque-forming cell (PFC/10e 6 spleen cells) method in experiment 7 at dose 12 mg/kg; format: functional; procedure, shortened: as §3
Mus musculus [12] = assay: Effect on humoral immune response in mice against sheep red blood cells by the plaque-forming cell (PFC/10e 6 spleen cells) method in experiment 2 at dose 3 mg/kg; format: functional; procedure, shortened: as §1
Mus musculus [13] = assay: Tested for increase in foot-pad thickness (mm) by its effect on cellular immune response in mice against sheep red blood cells by DHR method in experiment 11 at dose 12 mg/kg; format: functional
Procedure, shortened: (§5)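 Male ICR mice, 8-10 weeks old, groups of four, were sensitized with 1 × 10^8 SRBC in PBS into one hind footpad and dosed sc in the inguinal region, in saline or in saline with 1% Me2SO. Four days later the other footpad was challenged with 1 × 10^8 SRBC. Foot thickness was gauged just before and 24 h after challenge, and the increase was reported as mean of four ± SE.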

Mus musculus [14] = assay: Tested for the immunological activity by its effect on humoral immune response in mice against sheep red blood cells (SRBC) by the plaque-forming cell (PFC/10e 6 spleen cells) method in experiment 7 at dose 3 mg/kg; format: functional; procedure, shortened: as §3
Mus musculus [15] = assay: (§6) Acute lethal dose was determined in mice upon subcutaneous administration; format: ADME, organism-based; conditions: in vivo, sc
Procedure, shortened: (§7)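 Male mice, 8–10 weeks old, CDF1 (Balb/c × DBA/2Cr). Groups of six dosed once, either iv or sc. Three to five dose levels were chosen from 400, 300, 150, 80, 40, 20 and 10 mg/kg. LD50 was calculated by the Litchfield–Wilcoxon method. Vehicle was saline or saline with 1% Me2SO, depending on compound.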

Mus musculus [16] = assay: (§8) Acute lethal dose was determined in mice upon intravenous administration; format: ADME, organism-based; conditions: in vivo; procedure, shortened: as §7
Mus musculus [17] = assay: Tested increase in foot-pad thickness (mm) by its effect on cellular immune response in mice against sheep red blood cells by the DHR method in experiment 16 at dose 3 mg/kg; format: functional
Procedure, shortened: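 Male ICR mice, 8–10 weeks old, groups of four. Sensitized with SRBC (1 × 10^8) in PBS injected into one hind footpad; compound given sc in the inguinal region in saline or in saline with 1% Me2SO. Four days later the other hind footpad was challenged with SRBC (1 × 10^8). Dial gauge read just before and 24 h after challenge. Value is the mean increase ± SE.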

Mus musculus [18] = assay: Effect on humoral immune response in mice against sheep red blood cells by the plaque-forming cell (PFC/10e 6 spleen cells) method in experiment 1 at dose 12 mg/kg; format: functional; procedure, shortened: as §3
Mus musculus [19] = assay: Tested for increase in foot-pad thickness (mm) by its effect on cellular immune response in mice against sheep red blood cells by DHR method in experiment 10 at dose 12 mg/kg; format: functional; procedure, shortened: as §5
Mus musculus [20] = assay: Effect on humoral immune response in mice against sheep red blood cells by the plaque-forming cell (PFC/10e 6 spleen cells) method in experiment 1 at dose 3 mg/kg; format: functional; procedure, shortened: as §3
Mus musculus [21] = assay: Tested for increase in foot-pad thickness (mm) by its effect on cellular immune response in mice against sheep red blood cells by the DHR method in experiment 10 at dose 3 mg/kg; format: functional; procedure, shortened: as §5
Mus musculus [22] = assay: Effect on humoral immune response in mice against sheep red blood cells by the plaque-forming cell (PFC/10e6 spleen cells) method in experiment 7 at dose 3 mg/kg; format: functional
Procedure, shortened: (§9)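 Male mice, 8–10 weeks old, CDF1 (Balb/c × DBA/2Cr) in experiment 7. Groups of four were immunized iv with 1 × 10^8 SRBC in PBS. After 24 h, compound was given sc in the inguinal region in saline or saline/1% Me2SO. Four days later, splenic hemolytic plaque-forming cells were counted by the Cunningham method and expressed per 10^6 spleen cells. Values are the mean of four mice ± SE.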

Mus musculus [23] = assay: Tested for increase in foot-pad thickness (mm) by its effect on cellular immune response in mice against sheep red blood cells by the DHR method in experiment 16 at dose 3 mg/kg; format: functional; procedure, shortened: as §4
Mus musculus [24] = assay: Effect on humoral immune response in mice against sheep red blood cells by the plaque-forming cell (PFC/10e6 spleen cells) method in experiment 7 at dose 12 mg/kg; format: functional; procedure, shortened: as §9
Mus musculus [25] = assay: Effect on humoral immune response in mice against sheep red blood cells by the plaque-forming cell (PFC/10e6 spleen cells) method in experiment 8 at dose 12 mg/kg; format: functional; procedure, shortened: as §3
Mus musculus [26] = assay: Effect on humoral immune response in mice against sheep red blood cells by the plaque-forming cell (PFC/10e6 spleen cells) method in experiment 4 at dose 12 mg/kg; format: functional; procedure, shortened: as §3
Mus musculus [27] = assay: Effect on humoral immune response in mice against sheep red blood cells by the plaque-forming cell (PFC/10e6 spleen cells) method in experiment 6 at dose 3 mg/kg; format: functional; procedure, shortened: as §3
Mus musculus [28] = assay: Effect on humoral immune response in mice against sheep red blood cells by the plaque-forming cell (PFC/10e6 spleen cells) method in experiment 4 at dose 3 mg/kg; format: functional; procedure, shortened: as §3
[29] = as §6; format: ADME, organism-based; conditions: mouse, in vivo, sc; procedure, shortened: as §7
Mus musculus [30] = assay: Effect on humoral immune response in mice against sheep red blood cells by the plaque-forming cell (PFC/10e6 spleen cells) method in experiment 8 at dose 3 mg/kg; format: functional; procedure, shortened: as §3
Mus musculus [31] = assay: Effect on humoral immune response in mice against sheep red blood cells by the plaque-forming cell (PFC/10e6 spleen cells) method in experiment 6 at dose 12 mg/kg; format: functional; procedure, shortened: as §3
[32] = as §8; format: ADME, organism-based; conditions: mouse, in vivo; procedure, shortened: as §7

For `Fc1ccc2c(c1)CCC1C2N=C2SCCN21` (trans isomer), the PFC (Mus musculus [1]) was 1620, the Increase in footpad thickness (Mus musculus [2]) was 0.44 mm and the Increase in footpad thickness (Mus musculus [3]) was 0.44 mm. The PFC (Mus musculus [4]) was 1970.
For `Clc1ccc2c(c1)CCC1C2N=C2SCCN21` (trans isomer), the Increase in footpad thickness (Mus musculus [5]) was 0.46 mm, the PFC (Mus musculus [6]) was 790 and the PFC (Mus musculus [7]) was 1530. For the same compound, the Increase in footpad thickness (Mus musculus [8]) was 0.5 mm.
Work on `c1ccc2c(c1)CCC1N=C3SCCN3C21` (trans isomer) yielded a PFC (Mus musculus [9]) of 2580, an Increase in footpad thickness (Mus musculus [10]) of 0.43 mm and a PFC (Mus musculus [11]) of 960. For the same compound, the PFC (Mus musculus [12]) was 2440, the Increase in footpad thickness (Mus musculus [13]) was 0.39 mm and the PFC (Mus musculus [14]) was 1110. The LD50 (Mus musculus [15]) was 190 mg/kg, the LD50 (Mus musculus [16]) was 26 mg/kg and the Increase in footpad thickness (Mus musculus [17]) was 0.27 mm.
With `c1ccc2c(c1)CCC1C2N=C2SCCN21` (trans isomer) the PFC (Mus musculus [18]) was 1500, the Increase in footpad thickness (Mus musculus [19]) was 0.42 mm and the PFC (Mus musculus [20]) was 1100. The Increase in footpad thickness (Mus musculus [21]) was 0.57 mm, the LD50 (Mus musculus [15]) was 320 mg/kg and the LD50 (Mus musculus [16]) was 67 mg/kg.
`Brc1ccc2c(c1)C1N=C3SCCN3C1CC2` (trans isomer) showed an Increase in footpad thickness (Mus musculus [10]) of 0.31 mm, a PFC (Mus musculus [22]) of 740 and an Increase in footpad thickness (Mus musculus [23]) of 0.35 mm. For the same compound, the PFC (Mus musculus [24]) was 920.
For `Fc1ccc2c(c1)CCC1N=C3SCCN3C21` (trans isomer), the PFC (Mus musculus [1]) was 2070, the Increase in footpad thickness (Mus musculus [2]) was 0.42 mm and the Increase in footpad thickness (Mus musculus [3]) was 0.42 mm. The PFC (Mus musculus [4]) was 2550.
`Clc1ccc2c(c1)CCC1N=C3SCCN3C21` (trans isomer) gave an Increase in footpad thickness (Mus musculus [5]) of 0.36 mm, a PFC (Mus musculus [6]) of 820 and a PFC (Mus musculus [7]) of 1060. It also gave an Increase in footpad thickness (Mus musculus [8]) of 0.39 mm.
In the case of `c1ccc([C@H]2CN3CCSC3=N2)cc1` [LEVAMISOLE], the PFC (Mus musculus [1]) is reported as 1870, the PFC (Mus musculus [25]) is reported as 1200 and the PFC (Mus musculus [26]) is reported as 1800. For the same compound, the PFC (Mus musculus [27]) was 1850, the PFC (Mus musculus [28]) was 1380 and the PFC (Mus musculus [22]) was 1390. For the same compound, the PFC (Mus musculus [6]) was 1670, the PFC (Mus musculus [24]) was 970 and the PFC (Mus musculus [7]) was 1330. It also gave an LD50 [29] of 136 mg/kg, a PFC (Mus musculus [30]) of 570 and a PFC (Mus musculus [31]) of 1330. The LD50 [32] was 15 mg/kg, the Increase in footpad thickness (Mus musculus [17]) was 0.34 mm and the PFC (Mus musculus [4]) was 2820.
